As usually defined, the Km is the concentration of substrate that gives half-maximal velocity. As a reminder, the Vmax is the top rate of the reaction or transport when substrate is in excess. By kcat is commonly meant the number of substrate molecules converted per active site and unit of time at saturation. As usually defined, the Kd is the free concentration of one partner at which half of the binding sites on the other are occupied at equilibrium, for simple one-to-one binding. A lower Kd goes with a tighter complex. As a reminder, the kcat/Km is the second-order rate constant that governs catalysis at low substrate concentration.

These results are taken from paper PMC12752248 (BMC Biotechnology, 2025).

Data set [1] has as its target T1, BJ6PAD (Bacillus subtilis, UniProt O07006).
T1 sequence (O07006 with tags, fused parts or gaps A39G/H105Y/L108V/E129D/F132Y/K134N/E136A/V138I/D139N/E142T/V143L/K146E): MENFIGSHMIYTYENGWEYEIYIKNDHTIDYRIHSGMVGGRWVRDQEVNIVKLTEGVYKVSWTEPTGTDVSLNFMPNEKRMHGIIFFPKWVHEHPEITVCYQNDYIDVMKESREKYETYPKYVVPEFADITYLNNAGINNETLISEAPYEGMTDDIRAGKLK
In words: Effects of metal ions and chemical reagents on enzyme activity, BJ6PAD. Format: biochemical, Bacillus subtilis J6. The settings on record: 60 min incubation, no additive = 100%. In a few lines:
(§1)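 His-tagged enzyme was expressed in E. coli BL21(DE3) and Ni-agarose purified. It was incubated 60 min with each metal ion (K⁺, Mg²⁺, Ca²⁺, Fe²⁺, Mn²⁺, Cu²⁺, Zn²⁺), EDTA, SDS or Triton X-100 at final concentrations of 1 or 5 mmol/L. Activity was then assayed in 50 mmol/L citrate-Na₂HPO₄ pH 6.0 at 37 ℃ for 5 min, stopped with methanol, with residual substrate by C18 HPLC at 280 nm. Done in triplicate.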

In data set [2] the target is T2, BJ6PAD-N (Bacillus subtilis, UniProt O07006).
T2 sequence (O07006 with tags, fused parts or gaps A39G/H105Y/L108V/E129D/F132Y/K134N/E136A/V138I/D139N/E142T/V143L/K146E): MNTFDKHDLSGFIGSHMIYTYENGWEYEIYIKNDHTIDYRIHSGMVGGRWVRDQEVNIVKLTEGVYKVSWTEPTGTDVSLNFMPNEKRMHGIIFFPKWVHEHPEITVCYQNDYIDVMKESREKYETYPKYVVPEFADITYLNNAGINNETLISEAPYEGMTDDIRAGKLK
In words: Effects of metal ions and chemical reagents on enzyme activity, BJ6PAD-N. The data set is classed as biochemical, Bacillus subtilis J6. Particulars: 60 min incubation, no additive = 100%. In a few lines: as §1

The target in data set [3] is T1, BJ6PAD. The experiment in a line: Specific enzyme activity towards phenolic acid substrates, BJ6PAD. Format: biochemical, Bacillus subtilis J6. The settings on record: 37 ℃, pH 6.0; pCA, FA, CafA 10 mmol/L, SA 6 mmol/L. In a few lines:
(§2)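 Both purified His-tagged enzymes were reacted at 37 ℃ in 50 mmol/L citrate-Na₂HPO₄ pH 6.0 for 5 min with three hydroxycinnamic acids at 10 mmol/L or sinapic-type acid at 6 mmol/L. Reactions were stopped with methanol, with an enzyme-free buffer control. Remaining substrate was measured by C18 HPLC at 280 nm. One IU is 1 µmol substrate converted/min; protein was by BCA, giving IU/mg. Done in triplicate.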

Data set [4] deals with T2, BJ6PAD-N. The experiment in a line: Specific enzyme activity towards phenolic acid substrates, BJ6PAD-N. Format: biochemical, Bacillus subtilis J6. The settings on record: 37 ℃, pH 6.0; pCA, FA, CafA 10 mmol/L, SA 6 mmol/L. In a few lines:
as §2

The test system of data set [5] is BJ6PAD-N. The description is as above. The data set is classed as biochemical, Bacillus subtilis J6. Particulars: BJ6PAD-N vs BJ6PAD. In a few lines: as §2
For data set [6], the target named is T1, BJ6PAD. In words: Enzymatic kinetic parameters. Format: biochemical, Bacillus subtilis J6.
Data set [7] addresses T2, BJ6PAD-N. In words: Enzymatic kinetic parameters. Format: biochemical, Bacillus subtilis J6.
Data set [8] addresses T1, BJ6PAD. The experiment in a line: Isothermal titration calorimetry of enzyme-substrate interaction, BJ6PAD. Format: binding, Bacillus subtilis J6. In a few lines:
(§3)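 Ni-purified His-tagged enzyme, eluted in […] buffer pH 7.9–8.1, was placed in the cell at 0.02 mmol/L. Each of four phenolic acid substrates (0.2 mmol/L in the same buffer) was in the syringe. All solutions were degassed 10 min. Twenty 2 µL injections were given 150 s apart at 37 °C with 350 rpm stirring. Thermodynamic parameters came from an independent-site model fit, in triplicate.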
(In general: Isothermal titration calorimetry measures the heat released or taken up as one component is titrated into another.)

The target in data set [9] is T2, BJ6PAD-N. In words: Isothermal titration calorimetry of enzyme-substrate interaction, BJ6PAD-N. The data set is classed as binding, Bacillus subtilis J6. In a few lines:
as §3

In data set [10] the test system is BJ6PAD-N. The experiment in a line: Enzymatic kinetic parameters. The data set is classed as biochemical, Bacillus subtilis J6. The settings on record: BJ6PAD-N vs BJ6PAD.
Substrate in data set [11]: O=C(O)C=Cc1ccc(O)cc1
The experiment in a line: Enzymatic kinetic parameters. Format: biochemical, Bacillus subtilis J6. Particulars: pH 6.0.

Like-named read-outs stand apart in the source and are kept apart here. Marks after values point to notes of the source that are not given here.

As for `[K+]` [K^+], the Residual enzyme activity in data set [1] (1 mmol/L additive) was 104.96 ± 0.24^b %; in [1] (5 mmol/L additive), 98.61 ± 1.46^b %; in data set [2] (1 mmol/L additive), 96.63 ± 2.16^a %; in data set [2] (5 mmol/L additive), 89.61 ± 1.14^a %.
Turning to `CCCCCCCCCCCCOS(=O)(=O)[O-].[Na+]` [SDS, sodium dodecyl sulfate], the Residual enzyme activity is 67.75 ± 1.3^a % in data set [1] (1 mmol/L additive) and 80.5 ± 0.91^b % in [2] (1 mmol/L additive).
As for `O=C(O)/C=C/c1ccc(O)c(O)c1` [caffeic acid], the Specific enzyme activity in data set [3] was 92.34 ± 0.57^b IU/mg. Besides, in data set [4], the Specific enzyme activity is given as 100.88 ± 3.71^a IU/mg. In addition, the “Increase of specific enzyme activity of BJ6PAD-N compared with BJ6PAD” value (“Increase … with BJ6PAD” for short) in data set [5] amounted to 9.25%. Also, in data set [6], the Michaelis constant (Km) came to 3.54 ± 1.05 mM, the Vmax is 137.1 ± 8.87^b IU/mg and the kcat is listed as 43.67 ± 3.61^b s^− 1. Further, in [7], the Michaelis constant (Km) was found to be 3.03 ± 0.12 mM, the Vmax is 139.3 ± 5.70^ab IU/mg and the kcat is 46.39 ± 1.55^ab s^− 1. Moreover, the Kd in data set [8] was 4.23 µM. For the same molecule, in [8] (ITC, 37 °C), the ΔG was -31.89 kJ/mol and the ΔH is on record as -35.33 kJ/mol. In addition, in data set [9], the Kd worked out at 7 µM. In data set [9] (ITC, 37 °C), the ΔG is -30.51 kJ/mol, the ΔH is -62.34 kJ/mol and the ΔS is -0.10 kJ/mol·K.
For the molecule `COc1cc(/C=C/C(=O)O)ccc1O` [ferulic acid], in [3], the Specific enzyme activity is 150.85 ± 2.15^b IU/mg. Besides, in [4], the Specific enzyme activity is listed as 178.56 ± 1.58^a IU/mg. Further, the “Increase … with BJ6PAD” value in data set [5] came out at 18.37%. Besides, in data set [6], the Michaelis constant (Km) is 4.62 ± 0.01 mM, the maximum rate (Vmax) is given as 229.73 ± 4.95^b IU/mg and the kcat is on record as 73.17 ± 1.29^b s^− 1. Also, in data set [7], the Km was found to be 8.42 ± 0.19 mM, the Vmax is 337.97 ± 7.10^a IU/mg and the kcat is 112.54 ± 1.93^a s^− 1. Also, in data set [8] (ITC, 37 °C), binding was characterised by a dissociation constant (Kd) of 1.25 µM, the ΔG is recorded as -35.08 kJ/mol, the ΔH is -21.48 kJ/mol and the ΔS was found to be 0.04 kJ/mol·K. Further, in data set [9] (ITC, 37 °C), binding was characterised by a dissociation constant (Kd) of 59.4 µM, the ΔG is recorded as -25.17 kJ/mol, the ΔH is listed as -2.63 kJ/mol and the ΔS turned out to be 0.07 kJ/mol·K.
For `O=C(O)/C=C/c1ccc(O)cc1` [p-coumaric acid], the results for the Specific enzyme activity in data set [3] and in data set [4] were 209.82 ± 1.41^b IU/mg and 248.96 ± 1.59^a IU/mg, respectively. In addition, the “Increase … with BJ6PAD” value in data set [5] amounted to 18.65%. In addition, the figures for the Kd in data set [8] and in data set [9] were 12.8 µM and 16.3 µM, respectively. For the same molecule, the ΔG in data set [8] (ITC, 37 °C) was -28.94 kJ/mol; in data set [9] (ITC, 37 °C), -28.50 kJ/mol. The ΔH was -61.55 kJ/mol in [8] (ITC, 37 °C) and -6.05 kJ/mol in data set [9] (ITC, 37 °C). In data set [9] (ITC, 37 °C), the ΔS was determined as 0.07 kJ/mol·K.
For the molecule `COc1cc(/C=C/C(=O)O)cc(OC)c1O` [sinapic acid], the Specific enzyme activity in data set [3] is recorded as 17.37 ± 0.64^b IU/mg. In addition, the Specific enzyme activity in [4] is on record as 23.42 ± 0.02^a IU/mg. In [5], the “Increase … with BJ6PAD” value worked out at 34.83%. In [6], the Michaelis-Menten constant (Km) came out at 4.19 ± 1.13 mM, the Vmax was 35.02 ± 6.03^a IU/mg and the kcat is 11.15 ± 1.57^a s^− 1. Further, in data set [7], the Km stood at 1.25 ± 0.11 mM, the Vmax is on record as 29.48 ± 1.23^a IU/mg and the catalytic constant (kcat) is on record as 9.82 ± 0.33^a s^− 1. In [10], the “Decrease in Km value of BJ6PAD-N compared with BJ6PAD” value is given as 70.17% and the “Increase of catalytic efficiency (kcat/Km) of BJ6PAD-N over BJ6PAD” value is given as 1.93 fold. In data set [8] (ITC, 37 °C), this molecule registered a Kd of 19.3 µM, a ΔG of -27.94 kJ/mol and a ΔH of -42.87 kJ/mol. In data set [9] (ITC, 37 °C), this molecule yielded a Kd of 7.02 µM, a ΔG of -30.70 kJ/mol, a ΔH of -0.41 kJ/mol and a ΔS of 0.10 kJ/mol·K.

B1: BJ6PAD (Bacillus subtilis subsp. subtilis str. 168) (protein)
chain: MENFIGSHMIYTYENGWEYEIYIKNDHTIDYRIHSGMVGGRWVRDQEVNIVKLTEGVYKVSWTEPTGTDVSLNFMPNEKRMHGIIFFPKWVHEHPEITVCYQNDYIDVMKESREKYETYPKYVVPEFADITYLNNAGINNETLISEAPYEGMTDDIRAGKLK
Regarding B1, in data set [11], the Km was 6.87 ± 0.36^b mmol/L, the Vmax is 335 ± 5.45 µmol/min/mg, the kcat is 107 ± 1.42 s⁻¹ and the catalytic efficiency (kcat/Km) was 15600 ± 1070 M⁻¹ s⁻¹.

B2: BJ6PAD-N (Bacillus subtilis subsp. subtilis str. 168) (protein)
chain: MNTFDKHDLSGFIGSHMIYTYENGWEYEIYIKNDHTIDYRIHSGMVGGRWVRDQEVNIVKLTEGVYKVSWTEPTGTDVSLNFMPNEKRMHGIIFFPKWVHEHPEITVCYQNDYIDVMKESREKYETYPKYVVPEFADITYLNNAGINNETLISEAPYEGMTDDIRAGKLK
As to B2, in data set [11], the Km is on record as 11.85 ± 0.56^a mmol/L, the Vmax worked out at 536.4 ± 2.55 µmol/min/mg, the kcat amounted to 179 ± 3.41 s⁻¹ and the kcat/Km came out at 15070 ± 80 M⁻¹ s⁻¹.
